Measured values as given in ChEMBL document CHEMBL4354843, “Structure-Based Design of a Potent and Selective Covalent Inhibitor for SRC Kinase That Targets a P-Loop Cysteine” (J Med Chem, 2020).

Tests used:
[1] = target: Fibroblast growth factor receptor 2 (Homo sapiens) (UniProt P21802); experiment: Binding affinity to wild-type human partial length FGFR2 (D457 to E769 residues) expressed in bacterial expression system assessed as residual binding level at 1 uM by Kinomescan method relative to control
[2] = target: Cyclin-dependent kinase 2 homolog (Plasmodium falciparum (isolate 3D7)) (UniProt P61075); experiment: Binding affinity to wild-type Plasmodium falciparum full length PK5 (M1 to N288 residues) expressed in mammalian expression system assessed as residual binding level at 1 uM by Kinomescan method relative to control
Summary of the method: (§1)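 Active-site-directed KinomeScan competition binding panel covering 468 kinases, compound tested at 1 μM. Each readout is the kinase signal remaining with compound, expressed as a percentage of the DMSO control. […]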

[3] = target: Activin receptor type-2B (Homo sapiens) (UniProt Q13705); experiment: Binding affinity to wild-type human ACVR2B (H169 to D504 residues) expressed in bacterial expression system assessed as residual binding level at 1 uM by Kinomescan method relative to control; summary of the method: as §1
[4] = target: Calcium/calmodulin-dependent protein kinase type IV (Homo sapiens) (UniProt Q16566); experiment: Binding affinity to wild-type human partial length CAMK4 (A22 to A322 residues) expressed in bacterial expression system assessed as residual binding level at 1 uM by Kinomescan method relative to control
[5] = target: Phosphorylase b kinase gamma catalytic chain, liver/testis isoform (Homo sapiens) (UniProt P15735); experiment: Binding affinity to wild-type human partial length PHKG2 (M1 to W300 residues) expressed in bacterial expression system assessed as residual binding level at 1 uM by Kinomescan method relative to control
[6] = target: Serine/threonine-protein kinase 32B (Homo sapiens) (UniProt Q9NY57); experiment: Binding affinity to wild-type human full length YANK2 (M1 to S414 residues) expressed in bacterial expression system assessed as residual binding level at 1 uM by Kinomescan method relative to control
[7] = target: Serine/threonine-protein kinase Nek10 (Homo sapiens) (UniProt Q6ZWH5); experiment: Binding affinity to wild-type human partial length NEK10 (L488 to R809 residues) expressed in mammalian expression system assessed as residual binding level at 1 uM by Kinomescan method relative to control
[8] = target: Casein kinase I isoform gamma-3 (Homo sapiens) (UniProt Q9Y6M4); experiment: Binding affinity to wild-type human full length CSNK1G3 (M1 to K447 residues) expressed in bacterial expression system assessed as residual binding level at 1 uM by Kinomescan method relative to control; summary of the method: as §1
[9] = target: Receptor-interacting serine/threonine-protein kinase 1 (Homo sapiens) (UniProt Q13546); experiment: Binding affinity to wild-type human partial length RIPK1 (M1 to K305 residues) expressed in bacterial expression system assessed as residual binding level at 1 uM by Kinomescan method relative to control
[10] = target: Epidermal growth factor receptor (Homo sapiens) (UniProt P00533); experiment: Binding affinity to wild-type human partial length EGFR (R669 to V1011 residues) expressed in bacterial expression system assessed as residual binding level at 1 uM by Kinomescan method relative to control
[11] = target: Non-receptor tyrosine-protein kinase TNK1 (Homo sapiens) (UniProt Q13470); experiment: Binding affinity to wild-type human full length TNK1 (M1 to P661 residues) expressed in bacterial expression system assessed as residual binding level at 1 uM by Kinomescan method relative to control
Summary of the method: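 KinomeScan, an active site-directed competition binding panel of 468 kinases. The test compound was at 1 μM. The readout is remaining kinase binding as a percentage of the DMSO control. Scores above 35% were treated as weak binding and not listed.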

[12] = target: Bone morphogenetic protein receptor type-2 (Homo sapiens) (UniProt Q13873); experiment: Binding affinity to wild-type human partial length BMPR2 (R179 to Q526 residues) expressed in mammalian expression system assessed as residual binding level at 1 uM by Kinomescan method relative to control
[13] = target: Tyrosine-protein kinase JAK1 (Homo sapiens) (UniProt P23458); experiment: Binding affinity to wild-type human partial length JAK1 JH1 catalytic domain (V856 to K1154 residues) expressed in bacterial expression system assessed as residual binding level at 1 uM by Kinomescan method relative to control
[14] = target: Mitogen-activated protein kinase kinase kinase 5 (Homo sapiens) (UniProt Q99683); experiment: Binding affinity to wild-type human partial length ASK1 (E648 to S964 residues) expressed in bacterial expression system assessed as residual binding level at 1 uM by Kinomescan method relative to control
[15] = target: Tyrosine-protein kinase Srms (Homo sapiens) (UniProt Q9H3Y6); experiment: Binding affinity to wild-type human partial length SRMS (L208 to P488 residues) expressed in mammalian expression system assessed as residual binding level at 1 uM by Kinomescan method relative to control
[16] = target: NT-3 growth factor receptor (Homo sapiens) (UniProt Q16288); experiment: Binding affinity to wild-type human partial length TRKC (Q531 to G825 residues) expressed in mammalian expression system assessed as residual binding level at 1 uM by Kinomescan method relative to control
[17] = target: RAC-beta serine/threonine-protein kinase (Homo sapiens) (UniProt P31751); experiment: Binding affinity to wild-type human partial length AKT2 expressed in bacterial expression system assessed as residual binding level at 1 uM by Kinomescan method relative to control
[18] = target: LIM domain kinase 2 (Homo sapiens) (UniProt P53671); experiment: Binding affinity to wild-type human full length LIMK2 (M1 to P638 residues) expressed in bacterial expression system assessed as residual binding level at 1 uM by Kinomescan method relative to control; summary of the method: as §1
[19] = target: Maternal embryonic leucine zipper kinase (Homo sapiens) (UniProt Q14680); experiment: Binding affinity to wild-type human full length MELK (M1 to V651 residues) expressed in bacterial expression system assessed as residual binding level at 1 uM by Kinomescan method relative to control
Summary of the method: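 Active-site-directed competition binding panel (KinomeScan) covering 468 kinases. Test agent was screened at 1 μM. The read-out is the remaining kinase signal expressed relative to a DMSO control. Scores above 35%, taken as weak binding, were not reported.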

[20] = target: CDK4/Cyclin D3 (Homo sapiens) (UniProt P11802+P30281); experiment: Binding affinity to wild-type human full length CDK4/cyclinD3 (M1 to E303 residues) expressed in mammalian expression system assessed as residual binding level at 1 uM by Kinomescan method relative to control; summary of the method: as §1
[21] = system: Hepatocyte growth factor receptor (Homo sapiens), P08581 [M1250T]; experiment: Binding affinity to human partial length MET M1250T mutant (D1010 to S1367 residues) expressed in bacterial expression system assessed as residual binding level at 1 uM by Kinomescan method relative to control
Summary of the method: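 KinomeScan active site-directed competition binding panel (468 kinases), compound tested at 1 μM. Result expressed as remaining kinase signal versus DMSO control (percent of control).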

[22] = target: Mitogen-activated protein kinase kinase kinase 9 (Homo sapiens) (UniProt P80192); experiment: Binding affinity to wild-type human partial length MLK1 (V88 to W426 residues) expressed in bacterial expression system assessed as residual binding level at 1 uM by Kinomescan method relative to control

Sequence of Tyrosine-protein kinase Srms (Homo sapiens) (Q9H3Y6 whole entry, the tested form may be a part): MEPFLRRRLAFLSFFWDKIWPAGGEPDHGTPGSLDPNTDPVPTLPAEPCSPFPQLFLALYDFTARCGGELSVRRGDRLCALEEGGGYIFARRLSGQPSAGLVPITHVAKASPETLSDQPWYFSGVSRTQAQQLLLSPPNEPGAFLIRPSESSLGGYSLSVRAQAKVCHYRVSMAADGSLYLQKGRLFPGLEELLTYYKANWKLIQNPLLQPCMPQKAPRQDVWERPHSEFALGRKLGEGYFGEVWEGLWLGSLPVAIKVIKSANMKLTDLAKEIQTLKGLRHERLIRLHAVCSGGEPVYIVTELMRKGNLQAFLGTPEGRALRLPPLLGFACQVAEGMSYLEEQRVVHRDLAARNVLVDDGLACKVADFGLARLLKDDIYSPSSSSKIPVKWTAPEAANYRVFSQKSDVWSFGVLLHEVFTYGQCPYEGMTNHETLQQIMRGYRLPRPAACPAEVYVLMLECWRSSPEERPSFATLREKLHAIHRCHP
Sequence of Cyclin-dependent kinase 2 homolog (Plasmodium falciparum (isolate 3D7)) (P61075 whole entry, the tested form may be a part): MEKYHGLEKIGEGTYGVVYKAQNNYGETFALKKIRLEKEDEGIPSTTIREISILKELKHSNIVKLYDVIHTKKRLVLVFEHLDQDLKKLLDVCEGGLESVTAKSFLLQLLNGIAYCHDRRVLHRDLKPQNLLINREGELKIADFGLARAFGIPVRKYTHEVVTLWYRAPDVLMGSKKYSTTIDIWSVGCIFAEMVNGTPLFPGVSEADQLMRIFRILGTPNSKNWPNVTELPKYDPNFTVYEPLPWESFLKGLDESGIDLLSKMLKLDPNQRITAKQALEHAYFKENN
Sequence of Epidermal growth factor receptor (Homo sapiens) (P00533 whole entry, the tested form may be a part): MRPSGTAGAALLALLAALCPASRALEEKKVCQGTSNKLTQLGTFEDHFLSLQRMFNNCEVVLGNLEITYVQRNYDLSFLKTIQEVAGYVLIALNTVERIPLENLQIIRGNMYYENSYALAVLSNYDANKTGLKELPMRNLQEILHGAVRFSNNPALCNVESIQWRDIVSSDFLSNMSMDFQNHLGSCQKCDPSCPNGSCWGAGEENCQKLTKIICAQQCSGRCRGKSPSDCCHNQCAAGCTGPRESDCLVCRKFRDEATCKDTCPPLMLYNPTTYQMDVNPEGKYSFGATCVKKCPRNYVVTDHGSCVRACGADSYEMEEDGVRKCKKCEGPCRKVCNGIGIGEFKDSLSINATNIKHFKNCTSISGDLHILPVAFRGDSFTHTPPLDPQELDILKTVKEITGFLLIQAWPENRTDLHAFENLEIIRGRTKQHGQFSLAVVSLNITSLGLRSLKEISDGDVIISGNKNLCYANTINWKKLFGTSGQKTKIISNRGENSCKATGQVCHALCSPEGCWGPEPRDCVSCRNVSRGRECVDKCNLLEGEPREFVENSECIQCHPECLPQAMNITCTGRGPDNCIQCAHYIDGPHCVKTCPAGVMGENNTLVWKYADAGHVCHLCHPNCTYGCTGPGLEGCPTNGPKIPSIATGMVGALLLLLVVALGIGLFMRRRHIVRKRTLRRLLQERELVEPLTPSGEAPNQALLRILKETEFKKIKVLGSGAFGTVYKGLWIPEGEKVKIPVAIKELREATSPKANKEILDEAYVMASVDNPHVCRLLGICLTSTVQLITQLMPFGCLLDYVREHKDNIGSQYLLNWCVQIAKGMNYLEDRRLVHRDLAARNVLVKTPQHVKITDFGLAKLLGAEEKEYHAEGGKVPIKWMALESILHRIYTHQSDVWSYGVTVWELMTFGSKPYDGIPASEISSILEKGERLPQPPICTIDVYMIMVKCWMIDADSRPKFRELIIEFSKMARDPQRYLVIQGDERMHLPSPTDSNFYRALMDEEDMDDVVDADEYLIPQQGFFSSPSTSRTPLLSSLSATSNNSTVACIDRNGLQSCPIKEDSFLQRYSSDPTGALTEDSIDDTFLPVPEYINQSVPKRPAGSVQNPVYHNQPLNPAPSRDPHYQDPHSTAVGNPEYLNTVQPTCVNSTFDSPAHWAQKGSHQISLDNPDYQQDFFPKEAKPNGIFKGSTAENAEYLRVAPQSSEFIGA
Sequence of Serine/threonine-protein kinase 32B (Homo sapiens) (Q9NY57 whole entry, the tested form may be a part): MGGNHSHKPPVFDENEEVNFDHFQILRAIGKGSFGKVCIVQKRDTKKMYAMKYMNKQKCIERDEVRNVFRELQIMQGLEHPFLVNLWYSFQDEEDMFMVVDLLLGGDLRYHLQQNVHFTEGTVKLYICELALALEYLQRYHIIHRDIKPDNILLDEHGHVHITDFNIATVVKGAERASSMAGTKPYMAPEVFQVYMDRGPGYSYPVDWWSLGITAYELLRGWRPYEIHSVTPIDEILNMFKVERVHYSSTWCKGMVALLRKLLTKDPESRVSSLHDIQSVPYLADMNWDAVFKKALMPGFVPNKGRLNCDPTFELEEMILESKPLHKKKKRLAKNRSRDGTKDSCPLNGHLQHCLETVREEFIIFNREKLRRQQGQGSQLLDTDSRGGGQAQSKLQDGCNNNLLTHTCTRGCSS
Sequence of LIM domain kinase 2 (Homo sapiens) (P53671 whole entry, looked up, the tested form may be a part): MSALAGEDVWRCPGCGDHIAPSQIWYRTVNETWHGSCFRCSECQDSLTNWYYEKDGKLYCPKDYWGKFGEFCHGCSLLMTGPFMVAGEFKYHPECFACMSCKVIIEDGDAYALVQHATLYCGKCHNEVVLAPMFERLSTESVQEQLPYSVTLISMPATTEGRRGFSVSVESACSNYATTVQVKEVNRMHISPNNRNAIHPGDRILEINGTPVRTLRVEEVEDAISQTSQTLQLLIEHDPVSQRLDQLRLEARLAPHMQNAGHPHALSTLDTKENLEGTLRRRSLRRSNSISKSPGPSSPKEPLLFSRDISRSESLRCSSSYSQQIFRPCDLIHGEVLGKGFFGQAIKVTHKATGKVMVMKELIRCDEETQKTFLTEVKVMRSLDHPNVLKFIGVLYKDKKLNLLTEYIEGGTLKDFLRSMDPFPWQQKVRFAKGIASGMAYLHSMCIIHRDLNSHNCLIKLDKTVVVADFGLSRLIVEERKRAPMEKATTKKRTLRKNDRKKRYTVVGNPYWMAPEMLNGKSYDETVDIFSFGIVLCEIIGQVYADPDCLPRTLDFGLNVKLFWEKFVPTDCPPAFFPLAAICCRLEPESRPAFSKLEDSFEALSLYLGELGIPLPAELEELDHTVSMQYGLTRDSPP
Sequence of Bone morphogenetic protein receptor type-2 (Homo sapiens) (Q13873 whole entry, the tested form may be a part): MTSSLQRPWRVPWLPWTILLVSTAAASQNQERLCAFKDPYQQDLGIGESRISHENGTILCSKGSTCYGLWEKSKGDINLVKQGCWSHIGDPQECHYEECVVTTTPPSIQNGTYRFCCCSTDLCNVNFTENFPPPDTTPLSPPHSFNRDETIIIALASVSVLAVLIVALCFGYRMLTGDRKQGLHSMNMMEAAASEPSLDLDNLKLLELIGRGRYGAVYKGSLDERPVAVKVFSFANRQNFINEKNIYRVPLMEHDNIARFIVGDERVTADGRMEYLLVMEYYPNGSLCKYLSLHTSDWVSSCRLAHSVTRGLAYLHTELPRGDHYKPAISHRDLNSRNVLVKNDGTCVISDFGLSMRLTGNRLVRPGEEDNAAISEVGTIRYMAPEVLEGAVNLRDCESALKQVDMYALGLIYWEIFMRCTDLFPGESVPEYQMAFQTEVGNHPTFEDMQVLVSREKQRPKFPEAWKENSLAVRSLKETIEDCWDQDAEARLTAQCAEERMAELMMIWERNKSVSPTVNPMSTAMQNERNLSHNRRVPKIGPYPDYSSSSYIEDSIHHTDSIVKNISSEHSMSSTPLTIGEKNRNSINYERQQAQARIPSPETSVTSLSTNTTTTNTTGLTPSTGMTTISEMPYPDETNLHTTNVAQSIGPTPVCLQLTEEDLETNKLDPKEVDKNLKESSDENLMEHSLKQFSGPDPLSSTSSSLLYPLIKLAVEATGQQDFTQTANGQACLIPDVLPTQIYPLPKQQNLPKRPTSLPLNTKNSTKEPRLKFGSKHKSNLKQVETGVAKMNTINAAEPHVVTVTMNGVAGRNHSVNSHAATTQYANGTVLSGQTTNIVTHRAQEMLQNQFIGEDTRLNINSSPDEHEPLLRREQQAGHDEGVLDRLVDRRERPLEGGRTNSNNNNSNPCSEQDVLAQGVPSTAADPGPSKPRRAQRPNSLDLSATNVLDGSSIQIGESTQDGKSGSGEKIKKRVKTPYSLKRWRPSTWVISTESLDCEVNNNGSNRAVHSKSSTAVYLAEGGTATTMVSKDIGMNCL
Sequence of Non-receptor tyrosine-protein kinase TNK1 (Homo sapiens) (Q13470 whole entry, the tested form may be a part): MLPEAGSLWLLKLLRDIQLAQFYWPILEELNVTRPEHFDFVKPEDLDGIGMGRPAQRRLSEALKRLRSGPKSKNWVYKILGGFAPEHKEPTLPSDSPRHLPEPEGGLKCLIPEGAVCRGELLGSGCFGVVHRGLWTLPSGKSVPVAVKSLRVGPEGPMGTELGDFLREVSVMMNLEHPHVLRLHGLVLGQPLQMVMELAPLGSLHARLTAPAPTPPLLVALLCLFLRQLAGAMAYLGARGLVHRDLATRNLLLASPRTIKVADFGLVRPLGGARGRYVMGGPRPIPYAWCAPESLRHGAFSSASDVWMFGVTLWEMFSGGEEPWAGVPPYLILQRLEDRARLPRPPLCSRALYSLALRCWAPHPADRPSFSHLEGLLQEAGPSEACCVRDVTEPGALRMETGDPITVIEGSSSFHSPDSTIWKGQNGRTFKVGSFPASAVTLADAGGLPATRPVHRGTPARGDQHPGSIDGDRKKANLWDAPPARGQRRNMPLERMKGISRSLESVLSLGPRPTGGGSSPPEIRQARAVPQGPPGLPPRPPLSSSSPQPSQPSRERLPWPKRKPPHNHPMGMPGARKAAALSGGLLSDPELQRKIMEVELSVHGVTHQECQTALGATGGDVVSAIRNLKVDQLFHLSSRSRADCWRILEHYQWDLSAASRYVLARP

C=CC(=O)Nc1ccccc1Nc1nc(Nc2ccc(N3CCN(C)CC3)cc2)ncc1C(=O)Nc1c(C)cccc1Cl
Activity [1]: 95% | Activity [2]: 100% | Activity [3]: 100% | Activity [4]: 100% | Activity [5]: 100% | Activity [6]: 100% | Activity [7]: 100% | Activity [8]: 100% | Activity [9]: 100% | Activity [10]: 80% | Activity [11]: 29% | Activity [12]: 100% | Activity [13]: 100% | Activity [14]: 100% | Activity [15]: 87% | Activity [16]: 100% | Activity [17]: 100% | Activity [18]: 100% | Activity [19]: 100% | Activity [20]: 100% | Activity [21]: 100% | Activity [22]: 100%
